Reference: ChEMBL document CHEMBL1136843, “N-Benzyl-1-heteroaryl-3-(trifluoromethyl)-1H-pyrazole-5-carboxamides as inhibitors of co-activator associated arginine methyltransferase 1 (CARM1)” (Bioorg Med Chem Lett, 2009)
Active and inactive are the calls of the source. No cut-off for these calls is given here.

What was measured:
[1] = target: T1, Histone-arginine methyltransferase CARM1 (Mus musculus, UniProt Q9WVG6); assay: Inhibition of mouse recombinant his-tagged CARM1 expressed in Sf9 cells by histone methyltransferase assay
T1 sequence (Q9WVG6 whole entry): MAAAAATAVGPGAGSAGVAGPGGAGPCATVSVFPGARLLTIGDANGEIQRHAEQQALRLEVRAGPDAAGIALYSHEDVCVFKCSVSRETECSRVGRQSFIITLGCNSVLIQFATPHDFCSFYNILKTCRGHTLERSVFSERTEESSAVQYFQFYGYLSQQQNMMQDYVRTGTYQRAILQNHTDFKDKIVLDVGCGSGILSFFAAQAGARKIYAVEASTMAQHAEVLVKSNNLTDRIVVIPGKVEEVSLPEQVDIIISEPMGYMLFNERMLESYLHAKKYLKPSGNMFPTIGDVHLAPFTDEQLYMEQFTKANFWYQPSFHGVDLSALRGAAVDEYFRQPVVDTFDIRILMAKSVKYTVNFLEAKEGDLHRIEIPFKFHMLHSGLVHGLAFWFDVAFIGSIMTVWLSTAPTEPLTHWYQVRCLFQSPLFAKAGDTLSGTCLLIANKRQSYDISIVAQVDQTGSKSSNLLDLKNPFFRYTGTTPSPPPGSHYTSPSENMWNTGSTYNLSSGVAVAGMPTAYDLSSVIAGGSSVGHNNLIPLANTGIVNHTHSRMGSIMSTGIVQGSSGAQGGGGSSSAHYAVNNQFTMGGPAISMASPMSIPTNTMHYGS
Method in brief: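 Recombinant CARM1 diluted in Tris–HCl pH 9 and pre-incubated with compound for 10 min at rt. Histone H3 substrate plus SAM containing 20% [3H]SAM then added and incubated 15 min at 30 °C. Reaction quenched with SAH, spotted onto P30 filtermat with wax scintillant, and incorporated radioactivity counted.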

[2] = system: DU-145; assay: Cytotoxicity against human DU145 cells by MTT assay; format: functional, cell-based
Method in brief: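 DU145 prostate carcinoma cell growth measured by MTT proliferation assay; HDAC inhibitor MS-275 as positive control.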

[3] = target: T2, Estrogen receptor (Homo sapiens, UniProt P03372); assay: Antiestrogenic activity in human T47D cells expressing estrogen receptor assessed as estrogen-dependent transcription by luciferase reporter gene assay; format: cell-based
T2 sequence (P03372 whole entry): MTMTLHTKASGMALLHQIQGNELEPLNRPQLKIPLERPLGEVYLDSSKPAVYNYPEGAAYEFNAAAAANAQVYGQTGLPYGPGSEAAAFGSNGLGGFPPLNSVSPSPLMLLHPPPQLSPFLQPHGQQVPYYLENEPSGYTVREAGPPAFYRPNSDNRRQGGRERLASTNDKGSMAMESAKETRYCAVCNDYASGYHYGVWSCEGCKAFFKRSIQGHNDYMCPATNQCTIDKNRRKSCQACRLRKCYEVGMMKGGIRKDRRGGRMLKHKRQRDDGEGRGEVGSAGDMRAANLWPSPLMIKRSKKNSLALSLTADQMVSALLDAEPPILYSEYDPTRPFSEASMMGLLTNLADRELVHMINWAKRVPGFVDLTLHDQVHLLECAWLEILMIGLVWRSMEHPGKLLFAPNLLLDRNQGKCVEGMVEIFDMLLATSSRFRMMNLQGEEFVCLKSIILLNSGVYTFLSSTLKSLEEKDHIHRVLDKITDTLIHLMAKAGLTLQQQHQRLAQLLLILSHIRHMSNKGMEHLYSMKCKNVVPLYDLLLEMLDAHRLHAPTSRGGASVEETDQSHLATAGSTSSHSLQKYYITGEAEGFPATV

[4] = system: T47D; assay: Growth inhibition of human estrogen-dependent T47D cells after 72 hrs; format: functional, cell-based
Method in brief: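 T47D breast ductal carcinoma cells stimulated with estradiol and counted after 72 h; tamoxifen as positive control.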

[5] = target: T3, Androgen receptor (Homo sapiens, UniProt P10275); assay: Antiandrogenic activity in human MDA-MB-453 cells expressing androgen receptor assessed as inhibition of DHT-induced androgen-dependent transcription by luciferase reporter gene assay; format: cell-based
T3 sequence (P10275 whole entry): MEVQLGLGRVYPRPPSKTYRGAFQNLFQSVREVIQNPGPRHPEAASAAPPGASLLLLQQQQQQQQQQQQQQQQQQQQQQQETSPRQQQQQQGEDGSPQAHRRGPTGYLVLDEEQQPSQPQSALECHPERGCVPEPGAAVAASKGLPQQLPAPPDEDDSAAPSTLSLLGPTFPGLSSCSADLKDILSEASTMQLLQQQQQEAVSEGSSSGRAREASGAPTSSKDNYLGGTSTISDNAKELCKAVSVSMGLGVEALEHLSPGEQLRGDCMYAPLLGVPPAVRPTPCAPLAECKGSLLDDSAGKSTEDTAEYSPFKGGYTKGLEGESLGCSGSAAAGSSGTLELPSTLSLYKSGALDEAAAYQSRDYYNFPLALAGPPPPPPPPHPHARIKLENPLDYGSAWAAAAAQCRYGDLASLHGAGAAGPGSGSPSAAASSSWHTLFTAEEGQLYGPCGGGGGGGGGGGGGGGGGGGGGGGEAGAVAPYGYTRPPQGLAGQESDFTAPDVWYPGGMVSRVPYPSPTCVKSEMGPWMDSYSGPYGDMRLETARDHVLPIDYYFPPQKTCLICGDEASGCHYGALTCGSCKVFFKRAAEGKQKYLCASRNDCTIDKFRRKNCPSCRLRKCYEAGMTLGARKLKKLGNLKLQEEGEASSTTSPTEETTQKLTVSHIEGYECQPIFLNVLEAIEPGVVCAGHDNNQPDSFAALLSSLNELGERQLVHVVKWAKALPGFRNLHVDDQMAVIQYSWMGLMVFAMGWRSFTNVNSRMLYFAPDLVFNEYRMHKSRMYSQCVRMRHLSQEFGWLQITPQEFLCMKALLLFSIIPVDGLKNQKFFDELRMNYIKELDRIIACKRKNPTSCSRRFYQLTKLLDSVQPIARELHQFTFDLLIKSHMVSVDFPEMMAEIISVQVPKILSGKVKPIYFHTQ

[6] = target: Protein arginine N-methyltransferase 1 (Homo sapiens, UniProt Q99873); assay: Inhibition of PRMT1
Sequence of Protein arginine N-methyltransferase 1 (Q99873 whole entry): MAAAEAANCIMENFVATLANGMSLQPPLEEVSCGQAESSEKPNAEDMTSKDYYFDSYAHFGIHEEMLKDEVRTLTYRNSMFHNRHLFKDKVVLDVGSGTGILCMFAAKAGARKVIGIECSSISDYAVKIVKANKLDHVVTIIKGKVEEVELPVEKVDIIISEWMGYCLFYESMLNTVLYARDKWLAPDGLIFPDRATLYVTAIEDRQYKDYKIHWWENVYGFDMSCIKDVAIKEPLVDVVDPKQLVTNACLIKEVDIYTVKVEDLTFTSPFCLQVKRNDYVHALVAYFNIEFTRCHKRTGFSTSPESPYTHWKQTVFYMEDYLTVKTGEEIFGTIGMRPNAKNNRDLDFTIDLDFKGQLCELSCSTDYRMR

[7] = target: T4, Histone-lysine N-methyltransferase SETD7 (Homo sapiens, UniProt Q8WTS6); assay: Inhibition of Set7/9 lysine methyltransferase
T4 sequence (Q8WTS6 whole entry): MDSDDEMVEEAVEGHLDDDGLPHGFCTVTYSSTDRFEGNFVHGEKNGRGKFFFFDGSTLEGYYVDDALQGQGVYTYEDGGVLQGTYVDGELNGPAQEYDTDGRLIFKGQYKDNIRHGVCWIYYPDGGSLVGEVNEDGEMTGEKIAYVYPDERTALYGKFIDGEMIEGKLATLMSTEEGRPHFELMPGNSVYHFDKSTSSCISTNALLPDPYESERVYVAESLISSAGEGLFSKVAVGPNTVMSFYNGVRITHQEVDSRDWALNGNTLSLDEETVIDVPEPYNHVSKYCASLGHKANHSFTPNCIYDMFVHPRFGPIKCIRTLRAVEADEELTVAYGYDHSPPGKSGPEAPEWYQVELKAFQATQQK

[8] = target: T5, Histone-arginine methyltransferase CARM1 (Mus musculus) (UniProt Q9WVG6); assay: Inhibition of mouse recombinant CARM1 assessed as inhibition of histone H3 methylation at 5 uM after 48 hrs by cell based assay
T5 sequence (whole entry): T1 sequence (Q9WVG6 whole entry)
Method in brief: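 Cell-based readout of histone H3 arginine 26 methylation, a CARM1 target site, in two different cell lines treated with compound up to […] for 48 h.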

| IC50 [1] [nM] | SMILES | further results |
| --- | --- | --- |
| 220 | C[C@H](N)C(=O)NCc1cc(-n2nc(C(F)(F)F)cc2C(=O)NCc2ccccc2)cs1 | – |
| – | Nc1ccccc1NC(=O)c1ccc(CNC(=O)OCc2cccnc2)cc1 [ENTINOSTAT] | IC50 [2]: 2 µM |
| 300 | COc1ccccc1CNC(=O)c1cc(C(F)(F)F)nn1-c1ccc(CNC(=O)[C@H](C)N)s1 | – |
| 60 | COc1ccccc1CNC(=O)c1cc(C(F)(F)F)nn1-c1cccc(CNC(=O)[C@H](C)N)c1 | IC50 [3]: > 10 µM; IC50 [4]: > 10 µM; IC50 [5]: > 10 µM; IC50 [2]: 18 µM |
| 3050 | COc1ccccc1CNC(=O)c1cc(C(F)(F)F)nn1-c1cccc(CNC(=O)[C@H](C)N)n1 | – |
| 2200 | COc1ccccc1CNC(=O)c1cc(C(F)(F)F)nn1-c1nc(CNC(=O)[C@H](C)N)cs1 | – |
| 60 | COc1ccccc1CNC(=O)c1cc(C(F)(F)F)nn1-c1csc(CNC(=O)[C@H](C)N)c1 | IC50 [6]: > 100 µM; IC50 [7]: > 100 µM; Activity [8]: inactive; IC50 [3]: > 10 µM; IC50 [4]: > 10 µM; IC50 [5]: > 10 µM; IC50 [2]: 18 µM |
| – | CC/C(=C(\c1ccccc1)c1ccc(OCCN(C)C)cc1)c1ccccc1 [TAMOXIFEN] | IC50 [4]: 1 µM |
| > 10000 | COc1ccccc1CNC(=O)c1cc(C(F)(F)F)nn1-c1cccc2cc(CNC(=O)[C@H](C)N)oc12 | – |
| 230 | C[C@H](N)C(=O)NCc1ccc(-n2nc(C(F)(F)F)cc2C(=O)NCc2ccccc2)s1 | – |
| 4200 | COc1ccccc1CNC(=O)c1cc(C(F)(F)F)nn1-c1cc(CNC(=O)[C@H](C)N)ccn1 | – |
| > 10000 | COc1ccccc1CNC(=O)c1cc(C(F)(F)F)nn1-c1cccc2c1CN(CNC(=O)[C@H](C)N)C2 | – |
| 790 | C[C@H](N)C(=O)NCc1cc(-n2nc(C(F)(F)F)cc2C(=O)NCc2ccccc2F)cs1 | – |
| 770 | COC(=O)c1ccccc1CNC(=O)c1cc(C(F)(F)F)nn1-c1csc(CNC(=O)[C@H](C)N)c1 | – |
| 260 | Cc1ccccc1CNC(=O)c1cc(C(F)(F)F)nn1-c1csc(CNC(=O)[C@H](C)N)c1 | – |
| 370 | COc1cccc(CNC(=O)c2cc(C(F)(F)F)nn2-c2csc(CNC(=O)[C@H](C)N)c2)c1 | – |
| 4480 | C[C@H](N)C(=O)NCc1ccc(-n2nc(C(F)(F)F)cc2C(=O)NCc2ccccc2C(F)(F)F)s1 | – |
| 3350 | C[C@H](N)C(=O)NCc1ccc(-n2nc(C(F)(F)F)cc2C(=O)NCc2ccccn2)s1 | – |
| 2920 | CC(C)Oc1ccccc1CNC(=O)c1cc(C(F)(F)F)nn1-c1ccc(CNC(=O)[C@H](C)N)s1 | – |
| 2310 | C[C@H](N)C(=O)NCc1ccc(-n2nc(C(F)(F)F)cc2C(=O)NCc2ccccc2F)s1 | – |
